# From ChEMBL document CHEMBL4513216, “Probing the Open Global Health Chemical Diversity Library for Multistage-Active Starting Points for Next-Generation Antimalarials” (ACS Infect Dis, 2020)
# Assay: Toxicity liver stage against HepG2, at 10uM
# Assay type: cell-based
# Parameters: test concentration 10 uM, cell line HepG2-A16-CD81EGFP
# Details: human, HepG2-A16-CD81EGFP cells; read-out: INHIBITION
# In short: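 Uninfected HepG2-A16-CD81EGFP cells, 3 × 10^3 per well, 1536-well, plated on prespotted compound at 10 μM final, parasite-free screening media added to match infected plates; puromycin 10 μM positive, DMSO 0.5% negative; run in parallel with 48 h PbLuc assay at 37 °C, 5% CO2; viability by CellTiter-Glo luminescence, normalized to controls.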
row,Compound,cytotoxicity at 10 µM [%]
1,CC(=O)N1CCN2C(=O)N(Cc3ccc(F)cc3)C[C@H]2C1,-4.26
2,O=C(c1ccno1)N1CCN2C(=O)N(Cc3ccc(F)cc3)C[C@H]2C1,-5.96
3,Cc1cccn2c(=O)cc(CSCC(=O)Nc3nnc(C(C)C)s3)nc12,0.879
4,COc1ccc(NC(=O)C2OC(c3cccs3)=NN2C(C)=O)cc1OC (stereo not given),-2.19
5,CC(C)c1ccc(C2CC(=O)Nc3c2cnn3C)cc1 (stereo not given),-2.9
6,O=C(CCc1nc2cccnc2[nH]1)Nc1ccc2c(c1)NC(=O)CO2,-1.94
7,CN(C)CCCNC(=O)C1CC(=O)N(c2n[nH]c3cccc(F)c23)C1 (stereo not given),-5.92
8,CC(C)CC(=O)N1CCC2(CC1)NC(=O)[C@H]1CN(C(=O)N(C)C)C[C@H]12,-1.74
9,CN(C)CCNC(=O)c1ccc2ccc(N(C)CC3CC3)n2c1,-2.69
10,O=C(N1CCCO1)[C@@]12CCO[C@@H]1CCN(Cc1ccsc1)C2,1.73
11,CCOCc1ncn2c1CN(S(=O)(=O)c1ccc(F)cc1)CC2,1.29
12,CCOc1cc2c(cc1C(=O)O)CCC2,-18.6
13,Cc1cc(NC(=O)C(C)Oc2ccc3c(c2)OCO3)no1 (stereo not given),-5.08
14,Cc1c2ncn(CC(=O)c3ccccc3)c(=O)c2nn1C,-8.58
15,COc1ccccc1CN(C)Cc1ccnc(C2CCCO2)n1 (stereo not given),4.65
16,CCN(CC)C1CCN(C(=O)c2cc(-n3cccn3)ccc2Cl)CC1,2.87
17,OC1(CN2CCC(Cc3ncccn3)CC2)CCCCC1,7.69
18,CC(C)N1CCCC1c1nc(N(C)C)ncc1I (stereo not given),-0.358
19,CCOc1ccc(CN2CCC(c3[nH]ncc3C)C2)cc1CO (stereo not given),-2.38
20,Cc1noc(C)c1CC(=O)NCC1(O)CCCN(c2ccccn2)C1 (stereo not given),-2.03
21,COCCNCc1cc2cc(C)cc(C)c2[nH]c1=O,-2.13
22,CNc1cc(C2CN(CC(=O)N(C)C)CCO2)nc(C)n1 (stereo not given),-14.4

row,Compound,cytotoxicity at 10 µM [%]
1,Cc1cc(N2CCCC2c2cncc(N(C)C)n2)ncn1 (stereo not given),-15.2
2,COc1ccccc1CN1CCC(O)(Cn2ccc3ncccc32)CC1,-0.692
3,CC(=O)NC[C@]1(O)CCN(C(=O)c2ccc3c(c2)CCC3)C[C@H]1O,1.75
4,O=C(c1ccco1)N1CCCC(c2cc(C(F)F)n3ncnc3n2)C1 (stereo not given),4.4
5,O=C(Cc1cccc(F)c1F)NS(=O)(=O)c1cncc(Cl)c1,14.5
6,COc1ccccc1CC(C)N(C)S(C)(=O)=O (stereo not given),14
7,COCCCNC(=O)CN(C)C(C)c1nc(C)no1 (stereo not given),8.8
8,CN(Cc1ccsc1)C(=O)COC(=O)c1cc(Cl)c[nH]1,-3.73
9,CC(CNS(N)(=O)=O)Oc1cccc(Cl)c1 (stereo not given),2.24
10,CC(NS(N)(=O)=O)c1ccc(OCc2ccc(F)cc2)cc1 (stereo not given),-2.98
11,O=C1NCCCCC1NC(=O)C1(c2cccc(Cl)c2)CC1 (stereo not given),2.68
12,O=C(CNC(=O)c1ccc(Cl)cc1)Nc1nccs1,-7.55
13,OCCCN1CCCC1c1nc(Cc2ccc(F)cc2)no1 (stereo not given),-4.58
14,CC1CN(C(=O)NCc2ccn(C)c2)CCN1CC(F)(F)F (stereo not given),-4.32
15,CCS(=O)(=O)Cc1ccn(-c2cccc(F)c2)n1,-0.988
16,CCc1nc(CN(C)CC(=O)NC(C)C)cs1,1.48
17,O=C(c1cccnc1)N(Cc1ccncc1)C1CC1,8.32
18,Cn1nc(CC(C)(C)C)cc1NC(=O)c1ccc2[nH]nnc2c1,1.25
19,Cc1cc(C)n(CC2CCCN2CC(=O)Nc2nncs2)n1 (stereo not given),12.1
20,Cc1ccc(N2CCCC(NCCCS(C)(=O)=O)C2)nn1 (stereo not given),0.833
21,CCc1nc(CN2CCCC(N(C)Cc3nc(C)c(C)o3)C2)no1 (stereo not given),-16.5
22,Cc1ccc(C(=O)N2CCSCC2)cc1NC(C)C,-3.42

row,Compound,cytotoxicity at 10 µM [%]
1,CCC1CCCCN1Cc1ncc(-c2ccc(OC)cc2)o1 (stereo not given),8.57
2,Cc1noc(C)c1CNCc1ccccc1N(C)C1CCN(C)CC1,4.69
3,O=C1CC2(CCSC2)C(=O)N1Cc1ncc(-c2ccccc2)o1 (stereo not given),14.4
4,CN(CCN1CCCC1=O)CC(c1cccs1)N1CCOCC1 (stereo not given),1.52
5,O=C(C(c1ccccc1)N1CCc2cncnc2C1)N1CCCCC1 (stereo not given),1.26
6,COCCC(=O)N1CCN(CC2CC2)c2ccccc21,-4.5
7,OC1(CN2CCC(Cc3ccccc3)CC2)CCC1,-8.26
8,COc1ccccc1C(C)N1CCN(S(=O)(=O)N(C)C)CC1 (stereo not given),-8.8
9,NC(=O)NC(CC(=O)N1CCc2sccc2C1)c1cccc(Br)c1 (stereo not given),3.43
10,c1cnn(C2CN(Cc3noc(C4CC4)n3)C2)c1,0.138
11,Cc1csc(C2(NCc3ccc(OCC(F)F)cc3)CCCC2)n1,2.15
12,N#Cc1cc(F)c(NCCc2cccnc2)c(F)c1,-68.5
13,CN(Cc1cccc(F)c1)C(=O)c1ccncc1Cl,10.5
14,Cn1nnc2c1C(COCC1CC1)CN(C(=O)CC1=CCCCC1)C2 (stereo not given),-99.3
15,Cn1nc(C#N)c2c1CN(C(=O)c1c[nH]cn1)CCC2,-122
16,Cc1nnc([C@H]2C[C@H]3CN(C(=O)Cc4ccc(F)cc4)CC[C@@H]3O2)o1,-104
17,CCS(=O)(=O)N1CCC2(CN(Cc3ccc(C)o3)C2)C1,-109
18,O=c1ccc2c(n1CC1CC1)CCC(NS(=O)(=O)C1CC1)C2 (stereo not given),-63.9
19,Cc1ccc2c(c1)[C@@H](CC(=O)N1CCOCC1)CCO2,8.24
20,Nc1ncc(-c2cccc(NC(=O)[C@@H]3CCCCN3)c2)cn1,1.86
21,COc1cncc(-n2ccnc2-c2ccc(C(=O)O)s2)c1,0.571
22,COc1cc(C(=O)N(C)C(C)Cc2cc(C)ccn2)ccn1 (stereo not given),-9.57

row,Compound,cytotoxicity at 10 µM [%]
1,CC(C)c1nnsc1CNC(=O)C1CCN(C(=O)C2CC2)CC1,-0.439
2,OCC1(Cc2ccc(Cl)cc2)CCN(Cc2ccccc2O)CC1,-137
3,CCN1CC(C(=O)NCc2cccc(SC)c2)CC1=O (stereo not given),4.68
4,Cc1nc(N(C)Cc2cccc(O)c2)nc2cc(S(C)(=O)=O)ccc12,-2.54
5,CC(C)C1=NOC(c2nc(-c3cccc(Cl)c3)no2)C1 (stereo not given),-7.42
6,Cc1ncc2c(c1CNC(=O)C1(C)CC1)CCNC2,-50.3
7,CC(=O)N[C@@H]1CN(C2CCN(c3ccccc3F)CC2)C[C@H]1C(C)C,-14.5
8,CCN1CC2(CCN(C(=O)C(C)Oc3cccc(Cl)c3)CC2)OC1=O (stereo not given),-4.68
9,Cc1nnsc1C(=O)N1CCN(CC2CC2)[C@@H]2CS(=O)(=O)C[C@@H]21,0.445
10,COc1cccc2c1OCCCN(c1nc(C)nc3c1CCNCC3)C2,-10.6
11,COc1nc(C)c(C(=O)N2CCc3[nH]nc(Cc4ccccc4)c3C2)s1,-2.53
12,CCN(Cc1noc(C)n1)C(=O)C(c1ccccc1C)N(C)C (stereo not given),1.89
13,O=C(Nc1cnc2n1CCCC2)c1cccc(NC(=O)C2CCCC2)c1,-5.09
14,CCc1nnc(CN2CCc3[nH]c(-c4ccc(OC)cc4)nc3C2)o1,-132
15,CC(C)C1CN(C(=O)c2ccc(Cl)cn2)CCCN1CC1CC1 (stereo not given),5.15
16,CNc1nc2c(c(C(=O)N3CCCC3)n1)CN(Cc1cc(C)no1)CC2,-103
17,CCN(Cc1ccc(C(C)=O)cc1)CC1CCOCC1,-2.69
18,CCC(Cn1ccnc1)n1cnc2scc(C)c2c1=O (stereo not given),10.7
19,CCN(Cc1ccncc1)c1cc(C2CCNCC2)nc(C)n1,4.34
20,CC(C)NCc1cc2n(n1)CCN(C1CCCCC1)C2,-8.9
21,CCn1ccnc1CN1C[C@@H](NC(=O)C2CC2)[C@H](c2ccc(C)cc2)C1,2.63
22,CC(Oc1ccc(F)cc1F)C(=O)N1CCC2(CCCO2)CC1 (stereo not given),2.24

row,Compound,cytotoxicity at 10 µM [%]
1,CC(C)(C)c1cc(CN2CCOC(CN)C2)n[nH]1 (stereo not given),-12.1
2,CN(Cc1ccccc1)C(=O)CCN1C[C@H](C2CC2)[C@@H](N(C)C)C1,-1.21
3,Cc1ncc(CN2CCN(C(=O)C3CCC3)[C@@H]3CS(=O)(=O)C[C@@H]32)cn1,-4.19
4,NS(=O)(=O)Cc1cccc(C(=O)N2CCCC(n3cccn3)C2)c1 (stereo not given),1.25
5,O=C(c1cc(C2CC2)[nH]n1)N1CCCC(n2cncn2)C1 (stereo not given),-6
6,CCn1ccnc1CN1CCN(CC(O)c2ccccc2)CC1 (stereo not given),-7.41
7,O=C(CCCc1nc2ccccc2[nH]1)N1CCCC(n2cccn2)C1 (stereo not given),-0.704
8,Cc1cnn(CCNCc2csc(-c3ccc(F)cc3)n2)c1,-8.54
9,Cn1cc(CN2CCC3(CCN(c4cnn(C)c4)C3=O)C2)cn1 (stereo not given),-83.4
10,Cc1ccc(N2CC[C@H]3C[C@H](C(=O)NCc4ccco4)O[C@H]3C2)nn1,-3.03
11,CCN(C)c1ncnc2c1CCN(C(=O)c1ccsc1)CC2,-0.408
12,Cc1cncc(C(=O)N2CCO[C@H]3[C@H](OCCN(C)C)CC[C@@H]32)c1,8.07
13,Cc1ccc(CN2CCCC3(CCCCN3S(C)(=O)=O)C2)s1 (stereo not given),-115
14,NC(=O)N1C[C@H]2CN(Cc3nccs3)C[C@H]2C1,2.6
15,CN1CCN(S(=O)(=O)c2ccccc2)Cc2cccnc21,-104
16,Cc1occc1C(=O)N1CCC2(CC1)CN(c1ccccn1)CCO2,-75.6
17,CCS(=O)(=O)N1CCCn2cnc(COc3cccnc3)c2C1,-0.00278
18,COCCN1C(=O)[C@]2(CC[C@@H]3CN(Cc4ccccc4F)C[C@@H]32)N=C1C,-0.0957
19,CC1=N[C@@]2(CC[C@@H]3CN(Cc4cccc(Cl)c4)C[C@@H]32)C(=O)N1CC1CC1,0.758
20,Cn1cc(N2CC3(CCN(Cc4nccn4C)C3)CC2=O)cn1 (stereo not given),-72.8
21,O=C(c1cnccn1)N1C[C@@H](OCc2cccnc2)[C@H]2OCCC[C@H]21,-2.78
22,O=C(c1cscn1)N1CCC2(CCN(Cc3nccs3)CC2)C1,-69
